From the EternaBench riboswitch data

Tested on: MS2 coat protein
Assay: apparent Kd, MS2 coat protein; higher = weaker binding; RNA-MaP array; FMN 200 µM where present
Outline: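 Designs were transcribed by stalled E. coli RNA polymerase on Illumina sequencing-chip clusters. They were titrated with SNAP-549-labelled MS2 coat protein from 0.7 or 1.5 nM, doubling to 3 µM, without and then with constant ligand. Buffer: 100 mM Tris-HCl pH 7.5, 80 mM KCl, 4 mM MgCl2, BSA, DTT, yeast tRNA, Tween-20. Green signal was normalised to red-channel RNA signal and control-cluster median Fmax. Apparent Kd is the median of filtered per-cluster binding-curve fits.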

[1] = designed as: OFF switch for flavin mononucleotide, no ligand
[2] = ligand present: flavin mononucleotide, designed as: OFF switch for flavin mononucleotide
[3] = designed as: ON switch for flavin mononucleotide, no ligand
[4] = ligand present: flavin mononucleotide, designed as: ON switch for flavin mononucleotide

Row | Sequence | apparent Kd [1] [nM] | apparent Kd [2] [nM] | apparent Kd [3] [nM] | apparent Kd [4] [nM]
1 | GCAUCCAAAGUGAGGAUAUACCUCUGGAUACAUAGGUAGAAGGCACAUGAGGAUCACCCAUGUUCCUAGGAUGC | 31.6 | 43.1 | – | –
2 | GGAAUAAAUGCAGGAUAUACGUGGAAAGCCCUCAACAUGAGGAUCACCCAUGUAGAAGGGCAUCUCCCGACCGAAGCGGAUCUC | 4.41 | 4.82 | – | –
3 | UUUGUAAUGUCAGGAUAUUUUAUAAGUCAUACUGAAGAAGGGAUAAUUAUACUCAUGUACAUGAGGAUCACCCAUGUUAAAUAU | – | – | 43.6 | 33.6
4 | CCGCAAAUGGAGGAUAUCGUAUCGGAUACGAUACGAGAAGGCUAUACAUGAGGAUCACCCAUGUGUCCUAGCGG | 13.5 | 18.3 | – | –
5 | GUAUGAGCGAUAGGAUAUACUGGGAUUGAAUGGGUAGAAGGAUUUCUAGUGGGAAAGACAUGAGGAUCACCCAUGUCGCGGACC | – | – | 37.9 | 35.4
6 | AUAAAACAUGAGGAUCACCCAUGUAAUAAGAACCGAGGAUAUGGAAAUAAUAAUAAUAAACCAGAAGGUGGUGAUC | – | – | 146 | 326
7 | UAUUAACACGAAGGAUAUGCUUACAUGAGGAUCACCCAUGUAUGUAUAUUGAUCCAGAGUUUUGAGCAGAAGGUCGUGAGUAAA | 32.2 | 153 | – | –
8 | AUCGUGCAGCUUUGCUGUACGCGUACAUGAGGAUCACCCAUGUAGGAUAUGGUAGGCUUUGCUUACUAGAAGGAUAGUGUGAUC | 106 | 33.2 | – | –
9 | GGGCCCGGAGGAUAUACAUGAGGAUCACCCAUGUAGGGCUCGGGUAUUUCUGGGUCUUGUAGAAGGCCGGGCCC | 16 | 22.8 | – | –
10 | AUGAGUAAAGCAGGAUAUCUAUUGUCUCAGUAACAUGAGGAUCACCCAUGUAGAGAAGGGCUAAGUCUUACUCUUCGGAGAUGA | 12.3 | 13.4 | – | –
11 | UUACCUUAUGAGAAGGCGAUCAUGAAACAUGAUCGAGGAUAUCAUGUAAACAUGAGGAUCACCCAUGUAUGGGUAUUAUGGUAU | – | – | 96 | 23.9
12 | UUGUUGUCAGGAUAUCGUUAAUUUAAUUGUUUGUAUUAGUUCGAGAAGGGACAUGAGGAUCACCCAUGUUUGUU | 34.5 | 73.5 | – | –
13 | UUGGACGUCGUAGGAUAUGUAGGAUAUUCCUACAUGAGGAUCACCCAUGUUGACAUGGAAGAAGAACAGAAGGACGAUGUCCAU | – | – | 212 | 6.04
14 | GCGUCAGAAUUAAUUGUGACAGGCAGAAGGCCAUAUCUUAUGUCAGACAUGAGGAUCACCCAUGUGGAGGAUAUGCAGUUACAC | 11.5 | 19.1 | – | –
15 | UAGGUACAUGAGGAUCACCCAUGUGAGGAUAUAGAUGAAGAUUGCGAGAGGGAGAGGACUAGAAGGCACAGUGG | 33.3 | 36.8 | – | –
16 | ACAUGAGGAUCACCCAUGUAGAGUGAAGAAGGUAGAUACUUGUGACUCUCCCAUGUACAUAGGACUGAGGAUAUUCUAAUAAUU | – | – | 24.2 | 20.9
17 | CCGGAAGUACAGGAUAUCGUAUCGGAAACGAUACGAGAAGGGUAUACAUGAGGAUCACCCAUGUGUCCUACCGG | 28.7 | 27.9 | – | –
18 | CUAAAUCAUGUAGGAUAUCGAUUGCGUCGCGAUCGAGAAGGACAUGAGGAUCACCCAUGUCAGAACGUCUGCGUUCAGACGUUG | 48.5 | 361 | – | –
19 | UGAUAGGACAGAGGAUAUACGGCUAGGAGAUACUAGCUACUAUUCCUCACAUGAGGAUCACCCAUGUAGAAGGCUGUCCUAUCU | 16.9 | 148 | – | –
20 | CGUUAUAACGAGAAGGCUGUCUGCAGUCCAGACGGAGGAUAUCGAGAAGACAUGAGGAUCACCCAUGUACGCUGGUGUCUUCAU | 25.4 | 189 | – | –
21 | GACAUGAGGAUCACCCAUGUCCGGGCCAAAAGAAGAAAUACCAGAAGGACCGGCAGAAAUGAGCGGUAGGAUAUGGGAUUCGUG | – | – | 36.7 | 12.1
22 | UUUUAAUAAAAGAAGGAGCACUACAUGAGGAUCACCCAUGUGUUAGUAGUUAGGAUAUUUAAUAACAUGAGGAUCACCCAUGUA | – | – | 194 | 87
23 | AUAGAAAGAUUAAUAUGAUUACAUGAGGAUCACCCAUGUAUAUAGGAUAUCGACGUCAAUGACGUCGAGAAGGAUAUACAUAAU | 27.6 | 90.4 | – | –
24 | AGAACAUGAGGAUCACCCAUGUAAAGGUCGGUCAAUAAGGGUGAGGAUAUGCUUAAAAUAAGGUAGCAGAAGGUGCUUGGUGCA | – | – | 713 | 603
25 | UUUCUUGGGCAAGGAUAUCCUGUGCGGUUCCGGCUCGUGUCUGUCACAUGAGGAUCACCCAUGUGGGAGAAGGUGCCUGCGGUU | 6.26 | 6.64 | – | –
26 | GAGUAGUUGAUAGGAUAUUGAUUGUUAUAGGAUCAAGAAGGAUCUAACAUGAGGAUCACCCAUGUAGGACUAUUCCUGUGUAUC | – | – | 22.1 | 19.2
27 | UGUCGGAGCAAAGGAUAUUACAUGAGGAUCACCCAUGUAUGAACCAAUAGCUGGAAACAGCAAUGUAAGAAGGCUGCUCCGACA | 4.79 | 5.81 | – | –
